Laboratory results as given in ChEMBL document CHEMBL1153573, “Synthesis of a series of N6-substituted adenosines with activity against trypanosomatid parasites” (Eur J Med Chem, 2009).
pIC50: −log10 of the molar value.

Tested on: Trypanosoma brucei rhodesiense
Experiment: Antitrypanosomal activity against Trypanosoma brucei rhodesiense STIB 900 after 72 hrs by alamar blue based microplate assay
Format: functional, organism-based
Conditions: STIB 900, 72 h
Outline: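 Bloodstream-form T. b. rhodesiense STIB 900, 10⁴ per well, in minimum essential medium with 2-mercaptoethanol and 15% heat-inactivated horse serum. Serial dilutions spanning […]. Incubated 37 °C, 5% CO₂, 72 h. Resazurin (Alamar Blue) then added and incubation continued. Fluorescence read at ex 536/em 588 nm as percent of control, IC50 calculated. Melarsoprol standard.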

Structure (SMILES) | pIC50
O=C(NCCOCCNc1ncnc2c1ncn2[C@@H]1O[C@H](CO)[C@@H](O)[C@H]1O)c1cccc(F)c1 | 4.87
O=C(CCCc1ccccc1)NCCOCCNc1ncnc2c1ncn2[C@@H]1O[C@H](CO)[C@@H](O)[C@H]1O | 5.40
CC(C)=CC(=O)NCCOCCNc1ncnc2c1ncn2[C@@H]1O[C@H](CO)[C@@H](O)[C@H]1O | 3.90
O=C(NCCOCCNc1ncnc2c1ncn2[C@@H]1O[C@H](CO)[C@@H](O)[C@H]1O)c1ccc(Oc2ccccc2)cc1 | 5.00
O=C(CCCc1c[nH]c2ccccc12)NCCOCCNc1ncnc2c1ncn2[C@@H]1O[C@H](CO)[C@@H](O)[C@H]1O | 4.42
O=C(Cc1cccc2ccccc12)NCCOCCNc1ncnc2c1ncn2[C@@H]1O[C@H](CO)[C@@H](O)[C@H]1O | < 3.77
O=C(CCCc1ccc([N+](=O)[O-])cc1)NCCOCCNc1ncnc2c1ncn2[C@@H]1O[C@H](CO)[C@@H](O)[C@H]1O | 4.05
COc1cccc(CC(=O)NCCOCCNc2ncnc3c2ncn3[C@@H]2O[C@H](CO)[C@@H](O)[C@H]2O)c1 | 3.88
COc1ccc(C(=O)NCCOCCNc2ncnc3c2ncn3[C@@H]2O[C@H](CO)[C@@H](O)[C@H]2O)cc1OC | < 3.77
CC(=O)Nc1ccc(C(=O)NCCOCCNc2ncnc3c2ncn3[C@@H]2O[C@H](CO)[C@@H](O)[C@H]2O)cc1 | 3.88
O=C(NCCOCCNc1ncnc2c1ncn2[C@@H]1O[C@H](CO)[C@@H](O)[C@H]1O)C(c1ccccc1)c1ccccc1 | 4.07
O=C(NCCOCCNc1ncnc2c1ncn2[C@@H]1O[C@H](CO)[C@@H](O)[C@H]1O)c1ccc(F)c(F)c1 | 3.78
COc1ccc(CC(=O)NCCOCCNc2ncnc3c2ncn3[C@@H]2O[C@H](CO)[C@@H](O)[C@H]2O)cc1OC | 5.04
O=C(Cc1c(Cl)cccc1Cl)NCCOCCNc1ncnc2c1ncn2[C@@H]1O[C@H](CO)[C@@H](O)[C@H]1O | 4.30
O=C(CCCOc1ccccc1)NCCOCCNc1ncnc2c1ncn2[C@@H]1O[C@H](CO)[C@@H](O)[C@H]1O | 5.47
